High-throughput results from PubChem.
A selection: hits, their analogues and other compounds. The true share with any hit is near 3.5%.
MrgX1 PAM: positive allosteric modulators of MrgX1, primary screen, HEK293 cells, Fluo-4 calcium flux; B-score at 10 µM; Mas-related G-protein coupled receptor member X1 (Homo sapiens), Q96LB2; FDSS; active compounds read high; AID 588675, 2011; 310,000 tested, 0.63% active;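 active = plate-corrected calcium response at least 3 library SD above typical, normal starting fluorescence, not activating the receptor alone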;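 also: compound read alongside a low EC10 to EC30 dose of BAM8-22 agonist; peak minus trough fluorescence over baseline measured at the second addition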
Target sequence (Q96LB2 whole entry, looked up): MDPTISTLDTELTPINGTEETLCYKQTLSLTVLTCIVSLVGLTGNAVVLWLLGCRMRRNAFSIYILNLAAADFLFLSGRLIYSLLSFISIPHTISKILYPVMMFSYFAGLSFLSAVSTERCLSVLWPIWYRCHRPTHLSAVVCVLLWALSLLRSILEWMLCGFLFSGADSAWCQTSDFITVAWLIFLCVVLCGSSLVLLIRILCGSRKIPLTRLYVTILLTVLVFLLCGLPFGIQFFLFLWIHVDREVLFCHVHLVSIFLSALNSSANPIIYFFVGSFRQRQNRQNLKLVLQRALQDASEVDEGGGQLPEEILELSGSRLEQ
RGS4 block: RGS4 inhibitors, primary screen, cell-based, HEK293 M3R inducible RGS4, calcium flux; Regulator of G-protein signaling 4 (Homo sapiens), P49798; Fluo-4 calcium flux; active compounds read high; triggered by carbachol at its EC20; B-score at 10 µM; 310,000 tested, 0.45% active;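 active = B-score, a plate-corrected calcium signal, over three deviations above library mean, with baseline fluorescence within five deviations of library mean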;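 also: RGS4 expression induced by doxycycline in cells with stable M3 receptor; B-score is computed from the integrated fluorescence ratio over baseline after carbachol; higher B-score means a larger calcium signal and so more RGS4 inhibition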
Target sequence (P49798 whole entry, looked up): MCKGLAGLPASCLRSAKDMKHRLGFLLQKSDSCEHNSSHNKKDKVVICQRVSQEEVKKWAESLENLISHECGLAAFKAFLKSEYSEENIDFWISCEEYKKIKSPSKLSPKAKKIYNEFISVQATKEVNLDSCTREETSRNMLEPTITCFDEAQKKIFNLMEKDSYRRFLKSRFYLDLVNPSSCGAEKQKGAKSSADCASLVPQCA
MrgX1 antag: antagonists of human MrgX1 receptor, primary screen, HEK293 cells, Fluo-4 calcium flux; B-score at 10 µM; BAM8-22 antagonism; active compounds read low; 310,000 tested, 1.3% active;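 active = calcium-response B-score plate-corrected more than 3 library SD below zero, starting fluorescence within 5 deviations, no agonist response on first addition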;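 also: peak minus trough fluorescence over baseline after final BAM8-22 challenge near maximal dose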
RGS4 act: RGS4 potentiators or activators, primary screen, cell-based, HEK293 M3R inducible RGS4, calcium flux; B-score at 10 µM; 310,000 tested, 0.92% active; carbachol calcium flux Fluo4; active compounds read low; AID 463111, 2010;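 active = B-score of the integrated calcium signal more than 4 SD below the library mean, with starting fluorescence not abnormally high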;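 also: negative B-score means reduced calcium response which marks RGS4 activation or potentiation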
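Material: M3R-expressing HEK293 line, RGS4 induced by doxycycline | Schedule: Overnight RGS4 induction, 30 min dye load 37 °C, 20 min compound RT | Measured by: Fluo4 fluorescence kinetic imaging of calcium | Read-out: Integrated calcium ratio converted to B score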
MrgX1 ag: agonists of human MrgX1 receptor, primary screen, HEK293 cells, Fluo-4 calcium flux; Fluo-4 calcium fluorescence, agonist mode; active compounds read high; B-score at 10 µM; 310,000 tested, 0.44% active;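 active = calcium response B-score plate-corrected fluorescence ratio at least 3 library SD, with starting fluorescence B-score inside 5 SD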
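Assay system: MrgX1-expressing HEK293 cells / Amount: fifteen thousand cells per well / Doses: test compound in the initial addition of three / Timing: cells plated overnight, dye loaded 0.5 h 37 °C, 0.5 h room temperature / Technique: kinetic calcium dye fluorescence, Fluo-4 NW / Control set: positive and negative controls per plate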
RGS4 act valid: reduced carbachol calcium response, RGS4-induced M3R cells, confirmation, RGS4 activator project, cell-based, HEK293 M3R/RGS4 inducible, calcium flux, duplicate | shares compounds with RGS4 act | carbachol calcium flux Fluo4 | inhibition, % at 10 µM | 1,100 tested, 89% active | AID 602282, 2012;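 active = inhibition above 3 SD of the buffer control wells, cut at about 41% in these data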;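 also: signal is the integrated peak-minus-minimum Fluo4 fluorescence over baseline ratio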
M3R Ca counter: RGS4 activator counter-screen hit in non-induced cells; 1,100 tested, 82% active; inhibition, % at 10 µM; HEK293 M3R non-induced RGS4, Fluo4 calcium flux; after carbachol challenge at its EC90; shares compounds with RGS4 act;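 active = inhibition exceeding 3 SD of buffer-only control wells, cut at about 26% in these data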;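 also: percent drop in integrated peak-minus-baseline over baseline Fluo4 ratio after carbachol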
Of the large screens only hits and unclear results are named; the others gave an inactive call (follow-up assays come after a bar, where shown).

O=C1C(=O)N(C/C=C/c2ccccc2)c2ccccc21	none
COc1ccccc1/C=N/NC(=O)CC(=O)NCc1ccccc1	none
COC(=O)C1=C(C)N(c2ccc(OC)cc2)C(C)=C(C(=O)OC)C1c1ccccc1	none
COc1ccc(CCNC(=O)C(=O)NCC2OCCN2C(=O)c2ccc(Cl)cc2)cc1 (configuration not stated)	none
CCOC(=O)C1=C(c2ccccc2)NC(=S)NC1c1cccc([N+](=O)[O-])c1 (configuration not stated)	none
CCC(C)N(CCNC(=O)c1ccc2c(c1)NC(=O)c1ccccc1S2)C1CCCCC1 (configuration not stated)	none
CCNCc1ccc(OCc2cccs2)c(OCC)c1	RGS4 act -8.9 | RGS4 act valid 62 | M3R Ca counter inactive
COC(=O)C(Nc1ccccc1Cl)(c1cc(C)c(O)c(C)c1)C(F)(F)F (configuration not stated)	RGS4 act -9.6 | RGS4 act valid 93 | M3R Ca counter 97
Cc1cc(=O)n(C(NC(=O)c2ccccc2)C(=O)c2ccccc2)cn1 (configuration not stated)	RGS4 act -9.2 | RGS4 act valid inactive | M3R Ca counter inactive
Cc1nc2ccccn2c1-c1csc(Nc2cccc(O)c2)n1	RGS4 act -8.4 (no result: MrgX1 PAM, MrgX1 antag, MrgX1 ag) | RGS4 act valid 57 | M3R Ca counter inactive
COc1ccc(NC(=O)NN2CCN(C)CC2)cc1	none
OC(CN1CCCCC1)CN(c1ccccc1)c1ccccc1 (configuration not stated)	RGS4 act -9.8 | RGS4 act valid 90 | M3R Ca counter 58
N#Cc1ccccc1OCCCN1CCC(Cc2ccccc2)CC1	RGS4 act -8.7 | RGS4 act valid 82 | M3R Ca counter 39
CCNc1nc(NC(C)(C)C)nc(N2CCCCC2)n1	RGS4 act -7.9 | RGS4 act valid 94 | M3R Ca counter 93
CC(C)(C)N(Cc1ccccc1)C(=O)c1cc2ccccc2o1	RGS4 act -7.6 | RGS4 act valid 91 | M3R Ca counter 93
N#C/C(N=Nc1ccccc1O)=N\Nc1ccccc1O	none
COc1ccc(S(=O)(=O)N2CCC(N3CCN(Cc4ccccc4)CC3)CC2)cc1	RGS4 act -8.02 | RGS4 act valid 86.5 | M3R Ca counter 49.8
N=c1c2c(-c3ccccc3)c(-c3ccccc3)n(Cc3ccco3)c2ncn1Cc1ccccc1	RGS4 act -11 | RGS4 act valid 93 | M3R Ca counter 95
CN(C(=O)c1ccc(OC2CCN(CCc3ccccc3)CC2)cc1)C1CCCCC1	RGS4 act -8.9 | RGS4 act valid inactive | M3R Ca counter inactive
CN(C)CC(=O)N1c2ccccc2Sc2ccc(Cl)cc21	RGS4 act -7.97 | RGS4 act valid 91.0 | M3R Ca counter 69.3
CCOC(=O)C(C(C)=O)c1c(Br)c(O)c(O)c2c(C(=O)c3ccc(C)cc3)coc12 (configuration not stated)	RGS4 act -9.24 | RGS4 act valid 41.5 | M3R Ca counter 38.8
O=C(Nc1ccc2c(c1)OCCO2)c1cccc2nc3ccccc3nc12	RGS4 act -9.3 | RGS4 act valid 86 | M3R Ca counter 52
CSc1nsc(SC)c1C(=O)Nc1ccc(C(C)(C)C)cc1	RGS4 act -11 | RGS4 act valid 93 | M3R Ca counter 79
CN1CCN(C(=O)c2ccc(COc3ccc(C(C)(C)C)cc3)o2)CC1	RGS4 act -7.73 | RGS4 act valid 89.5 | M3R Ca counter 41.3
CCCCS/C(=C(/C#N)C(N)=O)c1cc2c([nH]1)CCCC2	RGS4 act -8.2 | RGS4 act valid 94 | M3R Ca counter 92
COc1ccc(/C=N/NC(=O)c2cc(C(C)(C)C)[nH]n2)cc1COc1ccc(F)cc1F	RGS4 act -12 | RGS4 act valid 74 | M3R Ca counter 27
CC(=O)Nc1ccc(S(=O)(=O)Nc2ccn(Cc3ccccc3Cl)n2)cc1	none (no result: MrgX1 PAM, MrgX1 antag, MrgX1 ag)
CC1(C)CC(=O)C2=C(C1)OC(N)=C(C#N)C2c1ccccc1[N+](=O)[O-] (configuration not stated)	RGS4 act -11 | RGS4 act valid inactive | M3R Ca counter inactive
O=C(Nc1ccc2c(c1)CCCN2C(=O)c1ccccc1)c1ccccc1	RGS4 act -9 | RGS4 act valid 62 | M3R Ca counter inactive
CC1CCN(c2ccc3c(c2)S(=O)(=O)c2ccccc2C3=O)CC1	RGS4 act -8.2 | RGS4 act valid 68 | M3R Ca counter 65
CN(C)CCCNc1c2ccccc2nc2ccccc12	none
OC(C#CCCN1CCCCC1)(c1ccccc1)C1CCCCC1 (configuration not stated)	RGS4 act -8.97 | RGS4 act valid 91.5 | M3R Ca counter 95.8
Nc1nnc(SCC(=O)c2ccccc2)s1	none
O=[N+]([O-])c1ccc(N/N=C\c2cccnc2)nc1	none
CN1CCN(CC/C=C2/c3ccccc3Sc3ccc(S(=O)(=O)N(C)C)cc32)CC1	none
COc1ccc(Br)cc1C(=O)NC(=S)Nc1ccc(CN2CCOCC2)cc1	RGS4 act -9.8 | RGS4 act valid 92 | M3R Ca counter 87
CC(=O)NC1=NN(C(C)=O)C2(S1)C(=O)N(C(C)=O)c1ccc(C)cc12 (configuration not stated)	none
CCc1nc(N2CCN(C(=O)c3ccco3)CC2)c2c3c(sc2n1)CCCC3	none
Cc1ccc2nc(N(CCCN(C)C)C(=O)c3ccc(S(=O)(=O)N4CCCCCC4)cc3)sc2c1	none
COc1ccccc1N1CCN(C(=O)CSc2nc3ccccc3nc2N2CCC(C)CC2)CC1	RGS4 act -7.7 | RGS4 act valid 44 | M3R Ca counter inactive
Cc1cccc(S(=O)(=O)N2CCN(Cc3ccc4c(c3)OCO4)CC2)c1	RGS4 act -10.1 | RGS4 act valid 67.5 | M3R Ca counter 83.8
CCOC(=O)c1ccc(COC(=O)c2ccc3c(c2)-c2ccccc2C3=O)cc1	none
O=C(NC(=S)Nc1ccc(CN2CCOCC2)cc1)c1ccc(-c2cccc(Cl)c2)o1	RGS4 act -9.9 | RGS4 act valid 94 | M3R Ca counter 91
